Measured values taken from ChEMBL document CHEMBL1828573, “Synthesis and biological evaluation of the glycoside (25R)-3β,16β-diacetoxy-22-oxocholest-5-en-26-yl β-d-glucopyranoside: a selective anticancer agent in cervicouterine cell lines” (Eur J Med Chem, 2011).
Calls of active or inactive are those of the source. No cut-off for these calls is given here.

What was measured:
Ca-Ski [1] = assay: Antiproliferative activity human CaSki cells after 24 hrs by crystal violet staining; assay type: functional, cell-based
How it was run: (§1)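 Cells in RPMI-1640 with 5% newborn calf serum, 37 °C, 5% CO2, exponential phase. Seeded at 7500 cells/well and grown 24 h, then exposed over a concentration range in ethanol vehicle; controls got 1% ethanol. After 24 h, crystal violet staining with absorbance at 590 nm. IC50 taken from the decrease in cell population.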

HeLa [2] = assay: Induction of apoptosis in human HeLa cells assessed as induction of active caspase-3 expression at 29.5 to 33.9 uM using FITC/DAPI staining by epifluorescence microscopy; assay type: functional, cell-based
How it was run: (§2)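 Seeded at 5 × 10^4 cells/mL in RPMI-1640 with 5% NCS for 24 h, then treated with 33.9 or 29.5 µM. Formaldehyde fixation 15 min, 0.5% Triton X-100 permeabilization, blocking. Rabbit anti-active caspase-3 (1:50), then FITC goat anti-rabbit (1:200). DAPI counterstain; fluorescence microscopy.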

ViBo [3] = assay: Induction of apoptosis in human ViBo cells assessed as induction of active caspase-3 expression at 29.5 to 33.9 uM using FITC/DAPI staining by epifluorescence microscopy; assay type: functional, cell-based; how it was run: as §2
[4] = Cell cycle arrest at S-phase in human ViBo cells at 29.5 to 33.9 uM after 24 hrs using propidium iodine staining by flow cytometry; assay type: functional, cell-based
How it was run: (§3)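 Seeded at 10^5 cells/mL and grown 24 h, then exposed to 33.9 or 29.5 µM. Harvested with versene and fixed/permeabilized in 50% methanol in PBS. Treated with RNase (2.5 U/mL), stained with propidium iodide (0.2 mg/mL), DNA content analysed by G1, S, G2/M and SubG1.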

[5] = Antiproliferative activity human ViBo cells after 24 hrs by crystal violet staining; assay type: functional, cell-based; how it was run: as §1
[6] = Cell cycle arrest at G2/M-phase in human ViBo cells at 29.5 to 33.9 uM after 24 hrs using propidium iodine staining by flow cytometry; assay type: functional, cell-based; how it was run: as §3
Ca-Ski [7] = assay: Induction of apoptosis in human CaSki cells assessed as decrease in DNA level at 29.5 to 33.9 uM after 24 hrs using propidium iodine staining by flow cytometry; assay type: functional, cell-based; how it was run: as §3
[8] = Cytotoxicity against human PHA-stimulated lymphocytes assessed as LDH release at 33.9 uM after 72 hrs by spectrophotometry; assay type: cell-based; conditions: lymphocyte
How it was run: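 Lymphocytes exposed to compound or ethanol (10 µL/mL); PHA-activated lymphocytes (15 µL/mL) served as control. After 72 h, LDH released into the culture supernatant measured. Mean ± S.D. of three independent experiments with three repetitions.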

HeLa [9] = assay: Cytotoxicity against human HeLa cells assessed as LDH release at IC50 after 24 hrs by spectrophotometry; assay type: functional
Ca-Ski [10] = assay: Cell cycle arrest at G2/M-phase in human CaSki cells at 29.5 to 33.9 uM after 24 hrs using propidium iodine staining by flow cytometry; assay type: functional, cell-based; how it was run: as §3
PBMC [11] = assay: Antiproliferative activity human PBMC assessed as non-proliferating cells at 33.9 uM after 72 hrs using FITC-A staining by flow cytometry; assay type: cell-based
How it was run: (§4)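 Enriched lymphocytes from one healthy donor: non-adherent cells kept after 1 h at 37 °C. Labelled with CFSE for 15 min at room temperature in the dark, quenched with NCS, washed. Plated at 2 × 10^5 cells/well, unstimulated, PHA-stimulated or treated, with ethanol 1% vehicle control. Five replicates, 72 h at 37 °C. Then 1% formaldehyde fixation and flow cytometry, ≥20,000 events.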

Ca-Ski [12] = assay: Induction of apoptosis in human CaSki cells assessed as increase in cell nuclei released from broken cell at 29.5 to 33.9 uM after 24 hrs using propidium iodine staining by flow cytometry; assay type: functional, cell-based; how it was run: as §3
HeLa [13] = assay: Cell cycle arrest at S-phase in human HeLa cells at 29.5 to 33.9 uM after 24 hrs using propidium iodine staining by flow cytometry; assay type: functional, cell-based; how it was run: as §3
Ca-Ski [14] = assay: Cell cycle arrest at G1-phase in human CaSki cells at 29.5 to 33.9 uM after 24 hrs using propidium iodine staining by flow cytometry; assay type: functional, cell-based; how it was run: as §3
HeLa [15] = assay: Induction of apoptosis in human HeLa cells assessed as DNA fragmentation at IC50 after 24 hrs by TUNEL assay; assay type: functional, cell-based
ViBo [16] = assay: Induction of apoptosis in human ViBo cells assessed as DNA fragmentation at IC50 after 24 hrs by TUNEL assay; assay type: functional, cell-based
Ca-Ski [17] = assay: Cell cycle arrest at S-phase in human CaSki cells at 29.5 to 33.9 uM after 24 hrs using propidium iodine staining by flow cytometry; assay type: functional, cell-based; how it was run: as §3
HeLa [18] = assay: Cell cycle arrest at G2/M-phase in human HeLa cells at 29.5 to 33.9 uM after 24 hrs using propidium iodine staining by flow cytometry; assay type: functional, cell-based; how it was run: as §3
Ca-Ski [19] = assay: Induction of apoptosis in human CaSki cells assessed as DNA fragmentation at IC50 after 24 hrs by TUNEL assay; assay type: functional, cell-based
HeLa [20] = assay: Antiproliferative activity human HeLa cells after 24 hrs by crystal violet staining; assay type: functional, cell-based; how it was run: as §1
[21] = Cytotoxicity against human ViBo cells assessed as LDH release at IC50 after 24 hrs by spectrophotometry; assay type: functional
Ca-Ski [22] = assay: Induction of apoptosis in human CaSki cells assessed as induction of active caspase-3 expression at 29.5 to 33.9 uM using FITC/DAPI staining by epifluorescence microscopy; assay type: functional, cell-based; how it was run: as §2
Ca-Ski [23] = assay: Cytotoxicity against human CaSki cells assessed as LDH release at IC50 after 24 hrs by spectrophotometry; assay type: functional
PBMC [24] = assay: Antiproliferative activity human PBMC assessed as proliferating cells at 33.9 uM after 72 hrs using FITC-A staining by flow cytometry; assay type: cell-based; how it was run: as §4

CC(=O)O[C@H]1CC[C@@]2(C)C(=CC[C@H]3[C@@H]4C[C@H](OC(C)=O)[C@H]([C@H](C)C(=O)CC[C@@H](C)CO)[C@@]4(C)CC[C@@H]32)C1
IC50 (Ca-Ski [1]): 47.1 µM

CC(=O)O[C@H]1CC[C@@]2(C)C(=CC[C@H]3[C@@H]4C[C@H](OC(C)=O)[C@H]([C@H](C)C(=O)CC[C@@H](C)CO[C@@H]5O[C@H](CO)[C@@H](O)[C@H](O)[C@H]5O)[C@@]4(C)CC[C@@H]32)C1
Activity (HeLa [2]): Active
Activity (ViBo [3]): Active
Activity [4]: Active
IC50 [5]: 29.5 µM
Activity [6]: Active
Activity (Ca-Ski [7]): Active
Activity [8]: Non-toxic
Activity (HeLa [9]): 6%
Activity (Ca-Ski [10]): inactive
Activity (PBMC [11]): 27.91%
Activity (Ca-Ski [12]): Active
Activity (HeLa [13]): Active
Activity (Ca-Ski [14]): inactive
Activity (HeLa [15]): Active
Activity (ViBo [16]): Active
Activity (Ca-Ski [17]): inactive
Activity (HeLa [18]): Active
Activity (Ca-Ski [19]): Active
IC50 (HeLa [20]): 29.5 µM
Activity [21]: 11%
Activity (Ca-Ski [22]): Active
Activity (Ca-Ski [1]): Dose-dependent effect
IC50 (Ca-Ski [1]): 33.9 µM
Activity (Ca-Ski [23]): 1%
Activity (PBMC [24]): 72.09%
